According to ChEMBL document CHEMBL1140485, “MexAB-OprM specific efflux pump inhibitors in Pseudomonas aeruginosa. Part 7: highly soluble and in vivo active quaternary ammonium analogue D13-9001, a potential preclinical candidate” (Bioorg Med Chem, 2007):
Converted amounts (≈) assume the structure as drawn.

Legend:
Pseudomonas aeruginosa [1] = assay: Inhibition of Pseudomonas aeruginosa PAM1723 MexAB-OprM assessed as drug level required to decrease MIC of aztreonam
Method in brief: (§1)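 P. aeruginosa PAM1723 overexpresses MexAB-OprM, with MexCD-OprJ and MexEF-OprN disrupted. The partner antibiotic's MIC was measured with and without inhibitor by NCCLS broth microdilution in Mueller–Hinton broth. Inoculum was 1 × 10⁶ CFU/mL, incubated 18 h at 37 °C, and growth was read visually. The value is the minimum inhibitor concentration that lowers the partner's MIC 8-fold (MPC₈).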

Pseudomonas aeruginosa [2] = assay: Inhibition of Pseudomonas aeruginosa PAM1723 MexAB-OprM assessed as drug level required to decrease MIC of levofloxacin in presence of 0.125% HAS; method in brief: as §1
Pseudomonas aeruginosa [3] = assay: Inhibition of Pseudomonas aeruginosa PAM1723 MexAB-OprM assessed as drug level required to decrease MIC of levofloxacin; method in brief: as §1
[4] = Aqueous solubility at pH 6.8; type: physicochemical; conditions: buffer
Mus musculus [5] = assay: Toxicity in mouse assessed as lethal effect at 50 mg/kg, iv; type: organism-based; parameters: dose 50 mg/kg, route intravenous; conditions: in vivo
Method in brief: (§2)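 Mice received a single intravenous dose at 50 or 100 mg/kg in groups of three. The read-out was the number of deaths per group.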

Mus musculus [6] = assay: Toxicity in mouse assessed as lethal effect at 100 mg/kg, iv; type: organism-based; parameters: dose 100 mg/kg, route intravenous; conditions: in vivo; method in brief: as §2

| SMILES | Activity (Pseudomonas aeruginosa [1]) | Activity (Pseudomonas aeruginosa [2]) | Activity (Pseudomonas aeruginosa [3]) | solubility [4] | Activity [4] | Activity (Mus musculus [5]) | Activity (Mus musculus [6]) |
| --- | --- | --- | --- | --- | --- | --- | --- |
| CC(C)(C)c1csc(NC(=O)c2ccn3c(=O)c(/C=C/c4nnn[nH]4)c(N4CCC(OC(=O)NCC[N+](C)(C)CC(=O)[O-])CC4)nc3c2)n1 | 4 µg/mL | 16 µg/mL | 8 µg/mL | 170 µg/mL (≈ 245 µM) |  |  |  |
| CC(C)(C)c1csc(NC(=O)c2ccn3c(=O)c(/C=C/c4nnn[nH]4)c(N4CCC/C(=C\C(=O)NCC[N+](C)(C)CC(=O)[O-])C4)nc3c2)n1 | 8 µg/mL | > 16 µg/mL | 16 µg/mL |  | Not Active |  |  |
| CN(C)CCNC(=O)O[C@@H]1CCCN(c2nc3cc(C(=O)Nc4nc(C(C)(C)C)cs4)ccn3c(=O)c2/C=C/c2nnn[nH]2)C1 | 1 µg/mL | 4 µg/mL | 2 µg/mL |  |  | Non-toxic |  |
| CC(C)(C)c1csc(NC(=O)c2ccn3c(=O)c(/C=C/c4nnn[nH]4)c(N4CCC[C@@H](OC(=O)NCC[N+](C)(C)C)C4)nc3c2)n1 | 2 µg/mL | 4 µg/mL | 2 µg/mL |  |  |  |  |
| CC(C)(C)c1csc(NC(=O)c2ccn3c(=O)c(/C=C/c4nnn[nH]4)c(N4CCC[C@@H](OC(=O)NCC[N+](C)(C)CC(N)=O)C4)nc3c2)n1 | 4 µg/mL | 4 µg/mL | 4 µg/mL | 95 µg/mL |  |  | Non-toxic |
